Measured values published in ChEMBL document CHEMBL2440016, “Targeting the human parasite Leishmania donovani: discovery of a new promising anti-infectious pharmacophore in 3-nitroimidazo[1,2-a]pyridine series” (Bioorg Med Chem, 2013).

What was measured:
[1] = Cytotoxicity against mouse J774.1 cells after 72 hrs by MTT assay; type: cell-based; conditions: for CC50 at 72 h: J774.1 cells; for CC50: j774.1, 72 h
How it was run: (§1)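 Cells plated in RPMI with 10% FCS, L-glutamine and penicillin/streptomycin, 24 h at 37 °C, 6% CO2. Compound dilutions then added for 72 h. MTT 0.5 mg/mL in PBS for 2 h, formazan dissolved in DMSO, A570 with 630 nm reference. Viability taken as % of untreated control. Doxorubicin served as positive control. CC50 from the dose-response curve.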

[2] = Selectivity index, ratio of CC50 for mouse J774.1 cells to IC50 for Leishmania donovani MHOM/IN/00/DEVI; type: functional
Leishmania donovani [3] = experiment: Antimicrobial activity against Leishmania donovani MHOM/IN/00/DEVI promastigotes after 72 hrs by MTT assay; type: functional, organism-based
How it was run: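 Log-phase promastigotes in Schneider's medium with 20% FCS, 2 mM L-glutamine and penicillin/streptomycin, at 10⁶ parasites/mL. Compound dilutions run in duplicate, final DMSO <0.5%, 72 h at 27 °C. MTT 0.5 mg/mL for 6 h at 27 °C, formazan dissolved in DMSO, A570.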

[4] = (§2) Cytotoxicity against human HepG2 cells after 72 hrs by MTT assay; type: cell-based; conditions: HepG2 cells; how it was run: as §1
[5] = Selectivity index, ratio of CC50 for human HepG2 cells to IC50 for Leishmania donovani MHOM/IN/00/DEVI; type: functional
How it was run: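 SI = HepG2 CC50 / L. donovani IC50.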

Plasmodium falciparum = experiment: Antiplasmodial activity against Plasmodium falciparum K1 infected in human erythrocytes after 72 hrs by SYBR Green I fluorescence assay; type: functional, organism-based; conditions: K1, 72 h
How it was run: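 K1 strain, resistant to chloroquine, pyrimethamine and proguanil, grown in A+ human erythrocytes with RPMI 1640, HEPES, NaHCO3 and 10% A+ serum. Rings synchronized with 5% sorbitol. Compounds tested at 2% hematocrit and 1% parasitaemia, 72 h at 37 °C in 5% O2, 5% CO2, in triplicate. DNA read by SYBR Green I lysis, 15 min, ex 497/em 520 nm. IC50 from three independent experiments.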

Leishmania donovani [6] = experiment: Antimicrobial activity against Leishmania donovani MHOM/IN/00/DEVI amastigotes infected in mouse J774.1 cells after 120 hrs by microscopic analysis; type: functional, organism-based; conditions: J774.1, 120 h
How it was run: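 J774A.1 macrophages seeded at 5x10⁴ cells/mL, 24 h at 37 °C, 6% CO2. L. donovani promastigotes acidified 24 h at 27 °C in Schneider 20% FCS pH 5.4, then used to infect at 10:1 for 24 h. Compounds added in duplicate, final DMSO <0.5%, 120 h at 37 °C. Cells methanol-fixed and Giemsa-stained, ≥200 cells counted for % infected. IC50 by non-linear regression, mean of three independent experiments.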

HepG2 = experiment: as §2; type: cell-based; conditions: hepg2, 72 h; how it was run: as §1
[7] = Leishmania donovani, MHOM/IN/00/DEVI, 72 h, read-out: IC50

SMILES	CC50 at 72 h [1] [µM]	Ratio CC50/IC50 [2]	IC50 (Leishmania donovani [3]; [7]) [µM]	CC50 at 72 h [4] [µM]	Ratio CC50/IC50 [5]	IC50 (Plasmodium falciparum) [nM]	IC50 (Leishmania donovani [6]) [µM]	CC50 [1]	IC50 (Leishmania donovani [3])	CC50 (HepG2)
O=[N+]([O-])c1c(CS(=O)(=O)c2ccc(Cl)cc2)nc2ccc(Br)cn12	51.1	1.1	45.4	5.5	0.12					
O=S(=O)(Cc1cn2cc(Cl)ccc2n1)c1ccccc1	13.3	<0.3	> 50	16.5	<0.3					
O=[N+]([O-])c1c(CS(=O)(=O)c2ccc(Cl)cc2)nc2ccc(I)cn12	43.6	1.5	29.1	> 50	>1.7					
O=C1C(O)=C([C@H]2CC[C@H](c3ccc(Cl)cc3)CC2)C(=O)c2ccccc21 [ATOVAQUONE]						1.5				
O=S(=O)(Cc1cn2ccccc2n1)c1ccccc1	> 100		> 50	> 100						
O=[N+]([O-])c1c(CCl)nc2ccccn12	4.8	0.3	15.1	8.7	0.6					
CCCCCCCCCCCCCCCCOP(=O)([O-])OCC[N+](C)(C)C [MILTEFOSINE]	94.6						6.8			
COc1cccc2c1C(=O)c1c(O)c3c(c(O)c1C2=O)C[C@@](O)(C(=O)CO)C[C@@H]3O[C@H]1C[C@H](N)[C@H](O)[C@H](C)O1 [DOXORUBICIN]	0.02									
O=[N+]([O-])c1c(CS(=O)(=O)c2ccccc2)nc2ccccn12	> 100		> 50	> 62.5						
O=S(=O)(Cc1cn2cc(Cl)ccc2n1)c1ccc(Cl)cc1	68.7	<1.3	> 50	71.5	<1.4					
N=C(N)c1ccc(OCCCCCOc2ccc(C(=N)N)cc2)cc1 [PENTAMIDINE]	1	0.1			0.4		> 20			
O=S(=O)(Cc1cn2cc(Br)ccc2n1)c1ccc(Cl)cc1	43.9	<0.9	> 50	23	<0.5					
O=S(=O)(Cc1cn2cc(I)ccc2n1)c1ccccc1	5.2	<0.1	> 50	5	<0.1					
Cc1ccc(S(=O)(=O)Cc2nc3ccc(Cl)cn3c2[N+](=O)[O-])cc1	> 94		> 50	> 100						
COc1ccc(-c2ccc3nc(CS(=O)(=O)c4ccccc4)c([N+](=O)[O-])n3c2)cc1								ND(Insoluble)	ND(Insoluble)	ND(Insoluble)
O=[N+]([O-])c1c(CCl)nc2ccc(Br)cn12	4.9	0.5	9.6	15.6	1.6					
Cc1ccc(S(=O)(=O)Cc2cn3cc(I)ccc3n2)cc1	25	<0.5	> 50	> 12.5						
Cc1ccc(S(=O)(=O)Cc2cn3cc(Cl)ccc3n2)cc1	33.3	0.9	33.5	68.3	2					
O=[N+]([O-])c1c(CS(=O)(=O)c2ccccc2)nc2ccc(-c3ccc4ccccc4c3)cn12								ND(Insoluble)	ND(Insoluble)	ND(Insoluble)
Cc1nc2ccccn2c1[N+](=O)[O-]	> 100		> 50	> 100						
COc1ccc(S(=O)(=O)Cc2nc3ccc(Br)cn3c2[N+](=O)[O-])cc1	> 92.5		> 50	> 100						
O=[N+]([O-])c1c(CS(=O)(=O)c2ccc(C(F)(F)F)cc2)nc2ccc(Br)cn12	> 25		> 50	31.7	<0.6					
